Measurements published in ChEMBL document CHEMBL3044618, “Repellent constituents of essential oil of Cymbopogon distans aerial parts against two stored-product insects” (2011).

Tests used:
Type in all cases: functional
Tribolium castaneum [1] = assay: Insecticidal activity against adult Tribolium castaneum (red flour beetle) assessed as repellent activity at 1.6 nL/cm2 after 4 hr
Procedure, shortened: (§1)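 Adult T. castaneum, about 2 weeks old, reared on wheat flour plus yeast (10:1, w/w) in the dark at 28–30 °C and 70–80% RH. In Fluon-coated 9 cm dishes, half of a 9 cm filter paper received 500 μL of acetone solution and the other half received acetone, then both were air-dried. Insects on each half were counted at 2 and 4 h. Percent repellency was computed from the counts. Five replicates, three runs.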

Tribolium castaneum [2] = assay: Insecticidal activity against adult Tribolium castaneum (red flour beetle) assessed as repellent activity at 0.016 nL/cm2 after 4 hr; procedure, shortened: as §1
[3] = test system: Liposcelis bostrychophila; assay: Insecticidal activity against adult Liposcelis bostrychophila (booklice) assessed as repellent activity at 1.6 nL/cm2 after 4 hr
Procedure, shortened: (§2)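 Adult booklice, about 2 weeks old, from dark cultures at 28–30 °C and 70–80% RH on milk powder/active yeast/flour (1:1:1). Half of a 6 cm filter paper received 150 μL of sample in acetone; the other half received acetone; both were air-dried. Papers were placed in Fluon-coated 6 cm Petri dishes. Insects on each half were counted at 2 and 4 h. PR = (Nc−Nt)/(Nc+Nt)×100. Five replicates, repeated three times.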

[4] = test system: Liposcelis bostrychophila; assay: Insecticidal activity against adult Liposcelis bostrychophila (booklice) assessed as repellent activity at 26 nL/cm2 after 4 hr; procedure, shortened: as §2
[5] = test system: Liposcelis bostrychophila; assay: Insecticidal activity against adult Liposcelis bostrychophila (booklice) assessed as repellent activity at 26 nL/cm2 after 2 hr; procedure, shortened: as §2
Tribolium castaneum [6] = assay: Insecticidal activity against adult Tribolium castaneum (red flour beetle) assessed as repellent activity at 0.16 nL/cm2 after 4 hr; procedure, shortened: as §1
[7] = test system: Liposcelis bostrychophila; assay: Insecticidal activity against adult Liposcelis bostrychophila (booklice) assessed as repellent activity at 1.6 nL/cm2 after 2 hr; procedure, shortened: as §2
Tribolium castaneum [8] = assay: Insecticidal activity against adult Tribolium castaneum (red flour beetle) assessed as repellent activity at 0.016 nL/cm2 after 2 hr; procedure, shortened: as §1
[9] = test system: Liposcelis bostrychophila; assay: Insecticidal activity against adult Liposcelis bostrychophila (booklice) assessed as repellent activity at 6.4 nL/cm2 after 2 hr; procedure, shortened: as §2
Tribolium castaneum [10] = assay: Insecticidal activity against adult Tribolium castaneum (red flour beetle) assessed as repellent activity at 0.0016 nL/cm2 after 4 hr; procedure, shortened: as §1
Tribolium castaneum [11] = assay: Insecticidal activity against adult Tribolium castaneum (red flour beetle) assessed as repellent activity at 1.6 nL/cm2 after 2 hr; procedure, shortened: as §1
Tribolium castaneum [12] = assay: Insecticidal activity against adult Tribolium castaneum (red flour beetle) assessed as repellent activity at 0.0016 nL/cm2 after 2 hr; procedure, shortened: as §1
[13] = test system: Liposcelis bostrychophila; assay: Insecticidal activity against adult Liposcelis bostrychophila (booklice) assessed as repellent activity at 3.2 nL/cm2 after 4 hr; procedure, shortened: as §2
[14] = test system: Liposcelis bostrychophila; assay: Insecticidal activity against adult Liposcelis bostrychophila (booklice) assessed as repellent activity at 3.2 nL/cm2 after 2 hr; procedure, shortened: as §2
[15] = test system: Liposcelis bostrychophila; assay: Insecticidal activity against adult Liposcelis bostrychophila (booklice) assessed as repellent activity at 6.4 nL/cm2 after 4 hr; procedure, shortened: as §2
[16] = test system: Liposcelis bostrychophila; assay: Insecticidal activity against adult Liposcelis bostrychophila (booklice) assessed as repellent activity at 13 nL/cm2 after 2 hr; procedure, shortened: as §2
Tribolium castaneum [17] = assay: Insecticidal activity against adult Tribolium castaneum (red flour beetle) assessed as repellent activity at 16 nL/cm2 after 2 hr; procedure, shortened: as §1
Tribolium castaneum [18] = assay: Insecticidal activity against adult Tribolium castaneum (red flour beetle) assessed as repellent activity at 0.16 nL/cm2 after 2 hr; procedure, shortened: as §1
[19] = test system: Liposcelis bostrychophila; assay: Insecticidal activity against adult Liposcelis bostrychophila (booklice) assessed as repellent activity at 13 nL/cm2 after 4 hr; procedure, shortened: as §2
Tribolium castaneum [20] = assay: Insecticidal activity against adult Tribolium castaneum (red flour beetle) assessed as repellent activity at 16 nL/cm2 after 4 hr; procedure, shortened: as §1

Row | Structure (SMILES) | Repellency (Tribolium castaneum [1]) | Repellency (Tribolium castaneum [2]) | Repellency [3] | Repellency [4] | Repellency [5] | Repellency (Tribolium castaneum [6]) | Repellency [7] | Repellency (Tribolium castaneum [8]) | Repellency [9] | Repellency (Tribolium castaneum [10]) | Repellency (Tribolium castaneum [11]) | Repellency (Tribolium castaneum [12]) | Repellency [13] | Repellency [14] | Repellency [15] | Repellency [16] | Repellency (Tribolium castaneum [17]) | Repellency (Tribolium castaneum [18]) | Repellency [19] | Repellency (Tribolium castaneum [20])
1 | CC(C)=CCC[C@@H](C)CCO [(+)-CITRONELLOL] | 75% | 48% | 32% | 82% | 96% | 66% | 28% | 44% | 66% | 36% | 82.5% | 40% | 44% | 52% | 64% | 66% | 88% | 64% | 76% | 96%
2 | CC(C)=CCC[C@@H](C)CC=O [CITRONELLAL] | -16% | -16% | -10% | 34% | 36% | 6% | -10% | 4% | 20% | 0% | -12% | -20% | 12% | -4% | 6% | -10% | 16% | 10% | 4% | -4%
3 | C=C(C)[C@H]1CC=C(C)CC1 [D-LIMONENE] | -44% | -36% | -4% | 40% | 36% | 8% | -6% | -36% | -20% | 12% | -22% | 20% | -22% | -10% | -18% | -4% | 20% | 2% | 30% | -4%
4 | CCN(CC)C(=O)c1cccc(C)c1 [DIETHYLTOLUAMIDE] | -12% | -4% | 42% | 94% | 96% | -16% | 46% | 0% | 84% | -46% | 6% | -34% | 64% | 82% | 92% | 100% | 92% | 0% | 94% | 90%
5 | CC(C)=CCC/C(C)=C/CO [GERANIOL] | 60% | -10% | 44% | 92% | 86% | 14% | 42% | -12% | 90% | -14% | 58% | -10% | 74% | 84% | 96% | 95% | 96% | 14% | 82.5% | 86%
